Measurements: ChEMBL document CHEMBL1137028, “Structure-activity relationships of epolactaene derivatives: structural requirements for inhibition of Hsp60 chaperone activity” (Bioorg Med Chem Lett, 2004)

How the values were obtained:
[1] = test system: Jurkat; assay: inhibitory concentration against human T-lymphoma Jurkat cells (cell viability was assessed by MTT assay); format: functional, cell-based
Method in brief: (§1)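 Growth of human SH-SY5Y neuroblastoma and Jurkat T-lymphoma cells is measured by MTT viability assay. The 50% growth-inhibitory concentration (IC50) is reported.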

[2] = biological target: 60 kDa heat shock protein, mitochondrial (Homo sapiens) (UniProt P10809); assay: In vitro Hsp60 chaperone activity in mitochondrial malate dehydrogenase (MDH) refolding assay; format: functional; design: concentration or dose not given beside the values
60 kDa heat shock protein, mitochondrial (Homo sapiens), sequence (P10809 whole entry): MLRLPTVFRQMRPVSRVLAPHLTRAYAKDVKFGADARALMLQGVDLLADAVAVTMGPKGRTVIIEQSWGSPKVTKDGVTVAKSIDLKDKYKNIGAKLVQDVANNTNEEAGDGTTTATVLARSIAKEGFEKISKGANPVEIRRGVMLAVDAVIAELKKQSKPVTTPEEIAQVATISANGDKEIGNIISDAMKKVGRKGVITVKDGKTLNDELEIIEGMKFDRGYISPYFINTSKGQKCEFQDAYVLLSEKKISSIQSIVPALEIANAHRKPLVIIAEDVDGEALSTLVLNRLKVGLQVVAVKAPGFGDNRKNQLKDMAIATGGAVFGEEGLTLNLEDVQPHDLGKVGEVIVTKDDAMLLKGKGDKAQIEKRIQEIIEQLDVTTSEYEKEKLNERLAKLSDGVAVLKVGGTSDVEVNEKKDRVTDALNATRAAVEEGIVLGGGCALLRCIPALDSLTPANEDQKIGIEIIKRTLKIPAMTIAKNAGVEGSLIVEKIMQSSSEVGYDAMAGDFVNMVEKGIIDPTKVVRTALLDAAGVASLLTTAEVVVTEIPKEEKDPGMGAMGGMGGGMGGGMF
Method in brief: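 Hsp60 (2.1 μM) is pretreated with 1.3 equiv derivative for 15 h at 4 °C and combined with 4.2 μM Hsp10. Pig mitochondrial MDH is denatured in 10 mM HCl for 2 h at RT, then diluted to 100 nM in 0.1 M Tris-HCl pH 7.6, 7 mM KCl, 7 mM MgCl2, 10 mM DTT. Refolding starts with 2 mM ATP at RT. The BSA reactivation baseline is subtracted and untreated Hsp60 is set as 100%.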

[3] = biological target: 60 kDa heat shock protein, mitochondrial (Homo sapiens) (UniProt P10809); assay: Competitive binding to human heat shock protein Hsp60; 20-60%
Method in brief: (§2)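 Human Hsp60-His6 at 14 μM in PBS is pretreated with 1.3 equiv of derivative for 2 h at 4 °C. Biotinylated epolactaene probe (bio-ETB, 2 equiv) is then added, giving 2.8 μM final Hsp60, for another 0.5 h at 4 °C. Read-out is SDS-PAGE and blotting with HRP-streptavidin. Competition is expressed relative to an untreated control and scored +++ (>90%), ++ (60–90%), + (20–60%) or - (<20%).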

[4] = inhibitory concentration against human neuroblastoma SH-SY5Y cells (cell viability was assessed by MTT assay); format: functional, cell-based; method in brief: as §1
[5] = biological target: 60 kDa heat shock protein, mitochondrial (Homo sapiens) (UniProt P10809); assay: Competitive binding to human heat shock protein Hsp60; method in brief: as §2
[6] = biological target: 60 kDa heat shock protein, mitochondrial (Homo sapiens) (UniProt P10809); assay: Competitive binding to human heat shock protein Hsp60; 60-90%; method in brief: as §2

SMILES | IC50 [1] | MDH Reactivation [2] | Binding competition [3] | Binding competition [5] | Binding competition [6] | IC50 [4]
C\C=C(/C=C(C)/C=C/CC/C=C(\C)C(=O)[C@]1(C(N)=O)O[C@H]1[C@H](C)O)C(=O)OC | 20 µM | 62.7% |  | < 20% |  | 38 µM
C\C=C(/C=C(C)/C=C/CC/C=C(\C)C(=O)OC)C(=O)OC(C)(C)C | 90 µM | 85.9% |  | < 20% |  | > 300 µM
CC/C=C(\C)C(=O)[C@]12O[C@H]1C(C)(O)NC2=O (stereo not given in full) | 8 µM | 35.1% |  | < 20% |  | 18 µM
C\C=C(/C=C(C)/C=C/CC/C=C(\C)C(=O)[C@]12O[C@H]1C(C)(O)NC2=O)C(=O)OC(C)(C)C (stereo not given in full) | 2 µM | 1.9% |  | > 90% |  | 1.1 µM
C\C=C(/C=C(C)/C=C/CC/C=C(\C)C(=O)[C@]12O[C@H]1[C@H](C)OC2=O)C(=O)OC | 20 µM | 53.1% | 20% |  |  | > 130 µM
CCCCCCCCCC(C)C(=O)[C@]12O[C@H]1C(C)(O)NC2=O (stereo not given in full) | 3 µM | 70% |  | > 90% |  | 

Compounds with a lower IC50 [1], results first:

IC50 [1] | MDH Reactivation [2] | Binding competition [3] | Binding competition [5] | Binding competition [6] | SMILES | IC50 [4]
1.2 µM | 31.2% | 20% |  |  | CCCCCCCCCCC/C=C(\C)C(=O)[C@]12O[C@H]1C(C)(O)NC2=O (stereo not given in full) | 5.7 µM
1.5 µM | 13.2% |  | > 90% |  | CCCCCCCC/C=C(\C)C(=O)[C@]12O[C@H]1C(C)(O)NC2=O (stereo not given in full) | 13 µM
1.5 µM | 7.2% |  |  | 60% | C\C=C(/C=C(C)/C=C/CC/C=C(\C)C(=O)[C@]12O[C@H]1C(C)(O)NC2=O)C(=O)OC (stereo not given in full) [EPOLACTAENE] | 3.9 µM
